Consider 3 compounds from BindingDB's records for doi:10.1021/jm960245f (University of Maryland, 1996).

Experiment [1] has as its target T1, Steroid 17-alpha-hydroxylase/17,20 lyase (Homo sapiens, UniProt P05093).
T1 sequence (P05093 whole entry): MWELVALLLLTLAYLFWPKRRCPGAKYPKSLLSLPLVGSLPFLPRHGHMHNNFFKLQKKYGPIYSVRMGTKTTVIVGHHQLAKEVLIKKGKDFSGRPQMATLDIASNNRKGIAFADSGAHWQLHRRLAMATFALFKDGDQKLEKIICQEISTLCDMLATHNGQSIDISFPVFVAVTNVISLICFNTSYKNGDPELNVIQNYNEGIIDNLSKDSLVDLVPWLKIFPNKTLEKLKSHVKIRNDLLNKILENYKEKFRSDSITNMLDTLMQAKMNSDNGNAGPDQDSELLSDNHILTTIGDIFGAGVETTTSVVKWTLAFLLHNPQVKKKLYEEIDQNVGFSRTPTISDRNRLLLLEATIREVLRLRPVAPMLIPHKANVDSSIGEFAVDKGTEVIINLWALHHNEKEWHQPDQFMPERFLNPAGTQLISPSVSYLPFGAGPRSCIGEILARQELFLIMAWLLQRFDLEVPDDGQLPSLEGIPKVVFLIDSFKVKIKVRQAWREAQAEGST
Briefly: Inhibition of human testicular 17-alpha-hydroxylase. The gist of the method: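 Human testicular microsomes (ca. 90 μg protein; from orchidectomy patients, stored at –70 °C, diluted in 0.1 M phosphate buffer) incubated with [7-3H]pregnenolone (400 nM) plus NADPH-generating system in phosphate buffer pH 7.4 under oxygen, 5 min, 34 °C, at four to five inhibitor concentrations. Reverse-phase HPLC with radioactivity counting; activity = conversion to 17α-hydroxypregnenolone plus DHEA. IC50 by nonlinear regression; duplicates, repeated at least once.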

In experiment [2] the target is T1, Steroid 17-alpha-hydroxylase/17,20 lyase. The experiment in a line: Inhibition of human testicular steroid 17-alpha-hydroxylase. Put shortly:
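Human testicular microsomes (orchidectomy tissue from untreated prostatic cancer patients, ca. 90 μg protein) incubated with [7-³H]pregnenolone (400 nM) plus NADPH-generating system in pH 7.4 phosphate buffer under oxygen, 5 min, 34 °C, with four to five inhibitor concentrations. Reverse-phase HPLC with radioactivity counting; activity = conversion to 17α-hydroxypregnenolone plus DHEA. Duplicates, repeated at least once; IC50 by nonlinear regression.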

pIC50: −log10 of the molar value.

For orientation: pIC50 means the IC50 on a negative log10 scale, so that one unit is a factor of ten. A higher pIC50 goes with a low IC50. Compound `C[C@@H](CN=O)[C@H]1CC[C@H]2[C@@H]3CCC4=CC(=O)CC[C@]4(C)[C@H]3CC[C@]12C` showed a pIC50 in experiment [1] of 5.22. In experiment [1], `CC(N=N)[C@H]1CC[C@H]2[C@@H]3CC=C4C[C@@H](O)CC[C@]4(C)[C@H]3CC[C@]12C` (stereo partly drawn) had a negative logarithm of the IC50 (pIC50) of 5.00.

As for `CC(N=O)C1CCC2C3CC=C4C[C@@H](O)CC[C@]4(C)C3CC[C@]12C` (stereo partly drawn) [1-((3S,10R,13S)-3-Hydroxy-10,13-dimethyl-2,3,4,7,8,9,10,11,12,13,14,15,16,17-tetradecahydro-1H-cyclopenta[a]phenanthren-17-yl)-ethanone oxime], the negative logarithm of the IC50 (pIC50) in experiment [2] is 6.28.
